Measurements from different studies.
Target: Serine/threonine-protein kinase D2 (PRKD2, Homo sapiens, UniProt Q9BZL6)
One construct used (Q9BZL6 1-878): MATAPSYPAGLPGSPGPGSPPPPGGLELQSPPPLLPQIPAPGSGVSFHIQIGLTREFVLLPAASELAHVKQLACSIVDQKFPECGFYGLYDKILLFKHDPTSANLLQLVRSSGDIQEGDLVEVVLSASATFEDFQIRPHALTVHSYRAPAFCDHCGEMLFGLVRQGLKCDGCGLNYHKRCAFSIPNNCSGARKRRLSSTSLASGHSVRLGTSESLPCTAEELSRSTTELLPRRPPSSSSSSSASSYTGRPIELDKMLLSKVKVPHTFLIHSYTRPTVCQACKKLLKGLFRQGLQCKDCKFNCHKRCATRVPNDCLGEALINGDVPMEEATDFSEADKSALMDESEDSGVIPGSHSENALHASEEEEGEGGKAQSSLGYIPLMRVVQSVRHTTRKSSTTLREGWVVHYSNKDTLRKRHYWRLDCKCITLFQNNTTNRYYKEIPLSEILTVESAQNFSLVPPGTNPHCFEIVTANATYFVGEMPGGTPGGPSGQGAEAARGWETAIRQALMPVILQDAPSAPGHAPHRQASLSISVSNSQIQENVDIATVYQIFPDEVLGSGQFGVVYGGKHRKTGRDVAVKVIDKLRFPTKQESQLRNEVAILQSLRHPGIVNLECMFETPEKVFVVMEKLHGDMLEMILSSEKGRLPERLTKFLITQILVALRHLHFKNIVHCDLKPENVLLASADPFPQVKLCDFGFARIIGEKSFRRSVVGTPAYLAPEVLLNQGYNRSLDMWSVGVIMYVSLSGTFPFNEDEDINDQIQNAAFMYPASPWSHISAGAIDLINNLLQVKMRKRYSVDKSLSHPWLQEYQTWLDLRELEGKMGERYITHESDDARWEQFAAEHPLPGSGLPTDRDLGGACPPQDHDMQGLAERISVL

| Compound | read-out | mode | technique | concentration | measurement | result |
| --- | --- | --- | --- | --- | --- | --- |
| CN([C@@H]1CCc2c(CC(=O)O)c3ccccc3n2C1)S(=O)(=O)c1ccc(F)cc1 | cell-free assay | – | competition with immobilised ligand | 1 µM | remaining binding | 100% |
| Cn1c2c(Cl)c(Cl)ccc2c2cn[nH]c(=O)c21 | thermal stability | – | DSF | 10 µM | ΔTm | 0.1 °C |
| O=C1Nc2ccc(Cl)cc2C1=Cc1cc(Cl)c(O)c(Cl)c1 | cell-free assay | – | – | 0.5 µM | remaining signal | 95.5% |
| Cn1c2c(c3ccc(Cl)c(Cl)c31)C(C#N)C1(CCOCC1)NC2=O (stereo not drawn) | thermal stability | – | DSF | 10 µM | ΔTm | -0.1 °C |
| COc1cccc(CNC(=O)c2nc3scc(COCc4ccc(C(=O)O)cc4)c3c(=O)[nH]2)c1 | cell-free assay | – | competition with immobilised ligand | 1 µM | remaining binding | 100% |
| Cn1cnc(Br)c1C1=CN(c2ncnc3[nH]cnc23)CCS1 | enzyme activity | inhibitor | radiometric | 2 µM | inhibition | 95.6% |
| c1ccc(CNc2nc(N3CCOc4ccccc43)nc3c2CCCC3)cc1 | target engagement in cells | inhibitor | chemoproteomics | 20 mM | inhibition | -7.2% |
| CCN(CC)CCNC(=O)c1c(C)[nH]c(/C=C2\C(=O)Nc3ccc(F)cc32)c1C | enzyme activity | inhibitor | – | 0.3 µM | inhibition | 30% |
| CCCS(=O)(=O)Nc1ccc(F)c(C(=O)c2c[nH]c3ncc(-c4ccc(Cl)cc4)cc23)c1F | enzyme activity | inhibitor | – | 1 µM | inhibition | < 10% |
| COc1ccc(COc2ccc(Cc3cnc(N)nc3N)cc2OC)cc1 | cell-free assay | – | – | 0.5 µM | remaining signal | 99.4% |
| COc1cc2ncnc(Nc3ccc(Oc4ccccc4)c(C)c3C)c2cc1OC | enzyme activity | inhibitor | – | 1 µM | inhibition | 2% |
| CN1CC(Oc2cnc(C#N)cc2-c2ccn3nc(NC(=O)C4CC4)cc3c2)C1 | enzyme activity | inhibitor | – | 1 µM | inhibition | -22% |
| COc1cc(-c2cn(C3CCc4ccccc4N(CC(F)(F)F)C3=O)nn2)ccc1-n1ccc(C)n1 (stereo not drawn) | cell-free assay | – | competition with immobilised ligand | 1 µM | remaining binding | 86% |
| CNc1cccc2cc(C(=O)Nc3ccc(C(=O)O)cc3)c(=O)[nH]c12 | enzyme activity | inhibitor | – | 10 µM | inhibition | 2.5% |
| CCS(=O)(=O)c1cc2cc(C[C@@](O)(CC(C)(C)c3ccc(F)cc3C(N)=O)C(F)(F)F)[nH]c2cn1 | cell-free assay | – | competition with immobilised ligand | 1 µM | remaining binding | 89% |
| Cc1cnc(NC2CCOCC2)nc1-n1cnc(C(=O)NC(CN)c2cc(F)cc(Cl)c2)c1 (stereo not drawn) | enzyme activity | inhibitor | radiometric | 1 µM | remaining activity | 5% |
| CO[C@H]1CC[C@H](CNc2ccc(S(=O)(=O)NC(=O)c3ccc(N4CCN(CC5=C(c6ccc(Cl)cc6)CC(C)(C)CC5)CC4)cc3Oc3cnc4[nH]ccc4c3)cc2[N+](=O)[O-])CC1 | cell-free assay | – | competition with immobilised ligand | 1 µM | remaining binding | 100% |

| Compound | read-out | mode | technique | concentration | measurement | result |
| --- | --- | --- | --- | --- | --- | --- |
| O=S1(=O)N=C(NCc2ccc(OC(F)(F)F)cc2)Nc2cc(Cl)ccc21 | binding | – | competition with immobilised ligand | 10 µM | inhibition | > 90% |
| CNC(=O)Nc1ccc2c(c1)[C@@]1(CC2)OC(=O)N(CC(=O)N(Cc2ccc(F)cc2)[C@@H](C)C(F)(F)F)C1=O | cell-free assay | – | competition with immobilised ligand | 1 µM | remaining binding | 100% |
| O=C(Nc1cnn(-c2csc(C(=O)NC3COC3)c2)c1)Nc1ccccc1Cl | enzyme activity | inhibitor | – | 5 µM | remaining activity | 92.8% |
| CC(C)CC(=O)N1CCc2nc(-c3ccc(Br)cc3)nc(N(C)Cc3ccccc3)c2C1 | cell-free assay | – | competition with immobilised ligand | 0.1 µM | remaining binding | 100% |
| CC(C)(C)c1nc2c(s1)c1nc(N)ncc1c1ccc(NS(=O)(=O)c3c(F)cccc3F)c(F)c12 | enzyme activity | inhibitor | radiometric | 1 µM | remaining activity | 79% |
| Cc1ccc(NC(=O)c2ccc(C)c(C(F)(F)F)c2)cc1C#Cc1nn(C2CCC(O)CC2)c2ncnc(N)c12 (stereo not drawn) | cell-free assay | – | – | 10 µM | remaining signal | 108% |
| COc1cc(Cl)c(C(=O)N[C@@H](CN[C@H]2CC[C@@H](N)CC2)Cc2ccc(C#N)cc2)cc1-c1ccc(CN[C@H](C)c2ccc(C)cc2)o1 | enzyme activity | inhibitor | – | 1 µM | remaining activity | 109% |
| CCN1CCC2(CC1)NC(=O)c1c(c3ccc(Cl)c(Cl)c3n1C)C2C#N (racemic) | thermal stability | – | DSF | 10 µM | ΔTm | 0.6 °C |
| CCCCN(CCCC)C(=O)CN1C[C@H](c2cc(OC)c3c(c2)OCO3)[C@@H](C(=O)O)[C@@H]1CC(C)(C)CCC | cell-free assay | – | competition with immobilised ligand | 1 µM | remaining binding | 100% |
| CCN(CC)c1ccc(C2=NNC(=O)CC2C)cc1[N+](=O)[O-] (stereo not drawn) | enzyme activity | inhibitor | – | 10 µM | remaining activity | 106% |
| Cn1cncc1C1=CN(c2ncnc3[nH]cnc23)CCS1 | enzyme activity | inhibitor | radiometric | 50 nM | inhibition | 38.2% |
| CCCCNc1ncc2c(-c3ccc(F)cc3)nn(C[C@H]3CC[C@H](N)CC3)c2n1 | target engagement in cells | inhibitor | chemoproteomics | 20 mM | inhibition | 28.3% |
| N#CC1c2c([nH]c3c(Cl)c(Cl)ccc23)C(=O)NC12CCCCC2 (racemic) | thermal stability | – | DSF | 10 µM | ΔTm | 0.1 °C |
| CNC(=O)c1cc(Oc2ccc(NC(=O)Nc3ccc(Cl)c(C(F)(F)F)c3)cc2)ccn1 | enzyme activity | inhibitor | – | 0.3 µM | inhibition | 5% |
| Cn1c2c(c3ccc(Cl)c(Cl)c31)C(C#N)C1(CCCCC1)NC2=O (racemic) | thermal stability | – | DSF | 10 µM | ΔTm | 0.1 °C |
| Cc1ccc(Nc2nccc(N(C)c3ccc4c(C)n(C)nc4c3)n2)cc1S(N)(=O)=O | enzyme activity | inhibitor | – | 0.3 µM | inhibition | 9% |
